24 compounds from ChEMBL document CHEMBL2331153, “Structural investigation and biological activity of sesquiterpene lactones from the traditional Chinese herb Inula racemosa” (J Nat Prod, 2013) can be followed below.

Common to all, as to format: functional, cell-based
Test [1] relates to HT-1080. The test is described as follows: Antiproliferative activity against human HT1080 cells assessed as inhibition of cell proliferation after 72 hrs by CCK8 assay. The settings on record: HT-1080, 72 h. An outline of the steps: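 HT1080 fibrosarcoma cells cultured in alpha-MEM with 10% FBS and penicillin/streptomycin, 37 °C, 5% CO2. Seeded, allowed to adhere overnight, then incubated with compound for 72 h. CCK-8 added for 2 h, then A450 read. Mitomycin was the positive control. Duplicate experiments.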
(Tetrazolium assays rely on reduction of a dye to a coloured formazan, in cell work by metabolically active cells.)

The subject of test [2] is A549. The test is described as follows: Antiproliferative activity against human A549 cells assessed as inhibition of cell proliferation after 72 hrs by CCK8 assay. The settings on record: A549, 72 h. The essentials: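 A549 cells grown in RPMI 1640 with 10% FBS and penicillin/streptomycin at 37 °C, 5% CO2. Cells adhered overnight, then treated with compound for 72 h. CCK-8 added for 2 h at 37 °C, absorbance read at 450 nm. Mitomycin served as positive control. Run in duplicate.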

Test [3] deals with HepG2. The experiment in a line: Antiproliferative activity against human HepG2 cells assessed as inhibition of cell proliferation after 72 hrs by CCK8 assay. The settings on record: HepG2, 72 h. The essentials:
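HepG2 cells maintained in DMEM with 10% FBS and penicillin/streptomycin at 37 °C, 5% CO2. After overnight adherence, compound exposure lasted 72 h. Viable cells detected with CCK-8 (2 h incubation) by absorbance at 450 nm. Positive control was mitomycin. Assays in duplicate.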

Test [4] has as its system HUVEC. The experiment in a line: Antiproliferative activity against human HUVEC assessed as inhibition of cell proliferation after 72 hrs by CCK8 assay. The essentials:
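HUVECs at passages 2–6 grown in endothelial cell medium with 0.03 mg/mL endothelial cell growth supplement, 10% FBS, 0.1 mg/mL heparin and penicillin/streptomycin. Cells adhered overnight, then compound added for 72 h at 37 °C, 5% CO2. CCK-8 added for 2 h and absorbance read at 450 nm. Mitomycin positive control; duplicates.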

In test [5] the test system is HUVEC. The test is described as follows: Antiangiogenic activity against human HUVEC assessed as inhibition of endothelial cell tube formation at 1 ug/ml after 22 hrs by Matrigel assay. The essentials: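 HUVECs (passages 2–6) seeded at 25 000 cells/well onto a Matrigel layer and exposed to compound for 22 h; images taken 22 h after plating at ×40. Capillary tube formation scored as total length of capillary structures in two representative fields per experiment. Colchicine served as positive control.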

≈ marks a conversion by molar mass, not a printed value. Calls of active or inactive are those of the source. The calls are words filed in the database; no cut-off is given here.

A word on the IC50: it is the concentration that inhibits the measured activity by half.

For `C[C@@H]1C(=O)O[C@@H]2C[C@@]3(C)CCC[C@H](C)C3=C[C@]12O` [RACEMOSALACTONE C], the IC50 in test [1] was above 50 µg/mL; in test [2], 27.8 µg/mL (≈ 111 µM); in test [3], above 50 µg/mL.

Turning to `C=C1C(=O)O[C@@H]2C[C@@]3(C)CCCC(=C)[C@]3(O)C[C@H]12` [TELEKIN], the IC50 in test [1] stood at 3.5 µg/mL (≈ 14.1 µM); in test [2], 4.27 µg/mL (≈ 17.2 µM); in test [3], 8.14 µg/mL (≈ 32.8 µM).

Take `C=C1C(=O)O[C@@H]2C[C@@]3(C)CCC[C@H](C)C3=C[C@H]12` [HELENINE]: the IC50 in test [4] was determined as 2.4 µg/mL (≈ 10.3 µM); in test [1], 0.696 µg/mL (≈ 3 µM); in test [2], 0.55 µg/mL (≈ 2.37 µM); in test [3], 1.3 µg/mL (≈ 5.6 µM). In test [5], the inhibition entry was “Active”.

With `C=C1C(=O)O[C@@H]2C[C@@]3(C)CCCC(C)=C3C[C@H]12` [ALLOALANTOLACTONE], the IC50 in test [1] came out at 3.87 µg/mL (≈ 16.7 µM); in test [2], 2.67 µg/mL (≈ 11.5 µM); in test [3] it was 3.57 µg/mL (≈ 15.4 µM).

Regarding `C=C1C[C@H](O)C[C@]2(C)C[C@H]3OC(=O)[C@H](C)[C@H]3C[C@@H]12`, the concentration for half-maximal inhibition (IC50) in test [1], in test [2] and in test [3] was above 50 µg/mL throughout.

With `C[C@@H]1C2=C[C@H]3[C@@H](C[C@@]2(C)CC[C@@H]1O)OC(=O)[C@@H]3C`, the half-inhibitory concentration (IC50) in test [1], in test [2] and in test [3] was above 50 µg/mL throughout.

As to `C=C1C[C@H](O)C[C@]2(C)C[C@H]3OC(=O)[C@](C)(O)[C@H]3C[C@@H]12` [RACEMOSALACTONE D], the IC50 in test [1], in test [2] and in test [3] was above 50 µg/mL in each case.

For the compound `C=C1C(=O)O[C@@H]2C[C@@]3(C)CCC[C@]4(CO4)[C@@H]3C[C@H]12`, the IC50 amounted to 3.51 µg/mL (≈ 14.1 µM) in test [1], 2.65 µg/mL (≈ 10.7 µM) in test [2] and 3.78 µg/mL (≈ 15.2 µM) in test [3].

For the compound `C[C@@H]1C(=O)O[C@@H]2C[C@@]3(C)C[C@@H](O)C[C@H](C)C3=C[C@H]12`, the results for the IC50 in test [1], in test [2] and in test [3] were 20.1 µg/mL (≈ 80.3 µM), 24.8 µg/mL (≈ 99.1 µM) and 26.1 µg/mL (≈ 104 µM), respectively.

As for `C[C@H]1CCC[C@]2(C)C[C@H]3OC(=O)[C@](C)(O)[C@H]3C=C12`, the IC50 in test [1], in test [2] and in test [3] was above 50 µg/mL in each case.

In the case of `C[C@@H]1C(=O)O[C@@H]2C[C@@]3(C)CCC[C@]4(CO4)[C@@H]3C[C@H]12`, the IC50 in test [1], in test [2] and in test [3] was above 50 µg/mL throughout.

Consider `C=C1C(=O)O[C@@H]2C[C@@]3(C)CC[C@@H](O)C(=C)[C@@H]3C[C@H]12` [ISOTELEKIN], for which the IC50 worked out at 2.44 µg/mL (≈ 9.83 µM) in test [1], 1.47 µg/mL (≈ 5.92 µM) in test [2] and 4.19 µg/mL (≈ 16.9 µM) in test [3].

In the case of `C[C@@H]1C2=C[C@H]3[C@@H](C[C@@]2(C)CC[C@@H]1O)OC(=O)[C@@]3(O)CCl` [RACEMOSALACTONE B], the values for the half-inhibitory concentration (IC50) in test [1], in test [2] and in test [3] were above 50 µg/mL, 37.3 µg/mL (≈ 124 µM) and above 50 µg/mL, respectively.

For `CC1=C2C[C@@H]3[C@H](C)C(=O)O[C@@H]3C[C@@]2(C)CCC1=O`, the half-maximal inhibitory concentration (IC50) in test [1] was above 50 µg/mL; in test [2] it was 22.5 µg/mL (≈ 90.8 µM); in test [3], above 50 µg/mL.

Turning to `CO[C@@]12[C@H](COC(N)=O)C3=C(C(=O)C(C)=C(N)C3=O)N1C[C@@H]1N[C@@H]12` [MITOMYCIN], the IC50 in test [1] was found to be 0.15 µg/mL (≈ 0.449 µM); in test [2], 0.54 µg/mL (≈ 1.62 µM); in test [3], 0.14 µg/mL (≈ 0.419 µM).

In the case of `C=C1CCC[C@]2(C)C[C@H]3OC(=O)[C@@H](C)[C@H]3C[C@@H]12` [DIHYDROISOALANTOLACTONE], the IC50 in test [1], in test [2] and in test [3] was above 50 µg/mL throughout.

With `C[C@@H]1C(=O)O[C@@H]2C[C@@]3(C)CCC[C@H](C)[C@@]34O[C@H]4[C@H]12` [DIHYDROEPOXYALANTOLACTONE], the IC50 was 17.4 µg/mL (≈ 69.5 µM) in test [1], 16.2 µg/mL (≈ 64.8 µM) in test [2] and 25.3 µg/mL (≈ 101 µM) in test [3].

Turning to `C=C1C(=O)O[C@@H]2C[C@@]3(C)CCCC(=C)[C@@H]3C[C@H]12` [ISOALANTOLACTONE], the IC50 came to 2.5 µg/mL (≈ 10.8 µM) in test [4], 0.795 µg/mL (≈ 3.42 µM) in test [1], 0.38 µg/mL (≈ 1.64 µM) in test [2] and 1.77 µg/mL (≈ 7.62 µM) in test [3]. Further, in test [5], the inhibition result is “Active”.

For `C[C@@H]1C(=O)O[C@@H]2C[C@@]3(C)CCC[C@H](C)C3=C[C@H]12`, the IC50 in test [1] is above 50 µg/mL; in test [2], 24.8 µg/mL (≈ 106 µM); in test [3], above 50 µg/mL.

Consider `C[C@@H]1CCC[C@]2(C)C[C@@H]3OC(=O)C(CO)=C3C=C12` [MACROPHYLLILACTONE E], for which the IC50 in test [1] amounted to 28.5 µg/mL (≈ 115 µM); in test [2] it was 16.2 µg/mL (≈ 65.3 µM); in test [3] it was 31.2 µg/mL (≈ 126 µM).

Regarding `C=C1C(=O)O[C@@H]2C[C@@]3(C)CCC[C@H](C)[C@@]34O[C@H]4[C@H]12`, the IC50 in test [1] stood at 1.32 µg/mL (≈ 5.32 µM); in test [2], 1.59 µg/mL (≈ 6.4 µM); in test [3] it was 2.73 µg/mL (≈ 11 µM).

For `C=C1C[C@H](O)C[C@]2(C)C[C@H]3OC(=O)[C@@H](C)[C@H]3C[C@@H]12`, the IC50 in test [1], in test [2] and in test [3] was above 50 µg/mL in each case.

Consider `C[C@H]1C(=O)O[C@@H]2CC3=C[C@@H](O)C[C@H](C)[C@@]3(C)C[C@@H]21` [RACEMOSALACTONE E], for which the IC50 in test [1] is above 50 µg/mL; in test [2], 38.6 µg/mL (≈ 154 µM); in test [3], above 50 µg/mL.

Take `C=C1C(=O)O[C@@H]2C[C@@]3(C)CCC[C@H](C)[C@]3(O)C[C@H]12` [RACEMOSALACTONE A]: the IC50 in test [1] stood at 1.88 µg/mL (≈ 7.51 µM); in test [2], 1.51 µg/mL (≈ 6.03 µM); in test [3] it was 2.76 µg/mL (≈ 11 µM).
